From ChEMBL document CHEMBL1148216, “New nardosinanes and 19-oxygenated ergosterols from the soft coral Nephthea armata collected in Taiwan” (J Nat Prod, 2004)

Key:
Type in all cases: functional, cell-based
A549 = experiment: Cytotoxicity against human A549 cells
How it was run: (§1)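 Cytotoxicity was run by a previously described procedure, with mithramycin as the positive control, and IC50 values were derived. P-388 cells were a gift from an academic laboratory, and the A549 and HT-29 cells were obtained from a culture collection.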

P388 = experiment: Cytotoxicity against mouse P388 cells; how it was run: as §1
HT-29 = experiment: Cytotoxicity against human HT29 cells; how it was run: as §1

## CO[C@H]1O[C@@H]2CCC3=C[C@@H](O)C[C@H](C)[C@@]3(C)[C@H]2[C@@H]1C [ARMATIN C]
A549
  IC50: > 50 µM
P388
  IC50: > 50 µM
HT-29
  IC50: > 50 µM

## CO[C@@H]1O[C@H]2CCC3=CC(=O)C[C@H](C)[C@@]3(C)[C@H]2[C@@H]1C [ARMATIN E]
A549
  IC50: > 50 µM
P388
  IC50: > 50 µM
HT-29
  IC50: > 50 µM

## C[C@H]1[C@H]2[C@@H](CCC3=C[C@@H](O)C[C@H](C)[C@]32C)O[C@@H]1O [ARMATIN A]
A549
  IC50: > 50 µM
P388
  IC50: > 50 µM
HT-29
  IC50: > 50 µM

## C=C(CC[C@@H](C)[C@H]1CC[C@H]2[C@@H]3C[C@@H](O)[C@@]4(O)C[C@@H](O)CC[C@]4(COC(C)=O)[C@H]3CC[C@]12C)C(C)C [ARMATINOL B]
P388
  IC50: 3.2 µM
HT-29
  IC50: 3.1 µM

## C=C(CC[C@@H](C)[C@H]1CC[C@H]2[C@@H]3C[C@H]4O[C@]45C[C@@H](O)CC[C@]5(COC(C)=O)[C@H]3CC[C@]12C)C(C)C [ARMATINOL A]
A549
  IC50: 7.6 µM
P388
  IC50: 6.1 µM
HT-29
  IC50: 6.5 µM

## C[C@@H]1C(=O)O[C@@H]2CCC3=C[C@@H](O)C[C@H](C)[C@@]3(C)[C@@H]12 [ARMATIN B]
A549
  IC50: > 50 µM
P388
  IC50: > 50 µM
HT-29
  IC50: > 50 µM

## C[C@@H]1C(=O)O[C@H]2CCC3=CC(=O)C[C@H](C)[C@@]3(C)[C@H]21
A549
  IC50: > 50 µM
P388
  IC50: > 50 µM
HT-29
  IC50: > 50 µM

## CO[C@H](C(=O)[C@@H](O)[C@@H](C)O)[C@@H]1Cc2cc3cc(O[C@H]4C[C@@H](O[C@@H]5C[C@@H](O)[C@H](O)[C@@H](C)O5)[C@H](O)[C@@H](C)O4)c(C)c(O)c3c(O)c2C(=O)[C@H]1O[C@H]1C[C@@H](O[C@@H]2C[C@@H](O)[C@@H](O[C@@H]3C[C@](C)(O)[C@H](O)[C@@H](C)O3)[C@@H](C)O2)[C@H](O)[C@@H](C)O1 [PLICAMYCIN]
A549
  IC50: 0.2 µM
P388
  IC50: 0.1 µM
HT-29
  IC50: 0.3 µM

## CO[C@@H]1O[C@H]2CCC3=C[C@@H](O)C[C@H](C)[C@@]3(C)[C@H]2[C@@H]1C [ARMATIN D]
A549
  IC50: > 50 µM
P388
  IC50: > 50 µM
HT-29
  IC50: > 50 µM
